Measurements reported in ChEMBL document CHEMBL3232902, “PMPA and PMEA prodrugs for the treatment of HIV infections and human papillomavirus (HPV) associated neoplasia and cancer” (Eur J Med Chem, 2014).

Columns and labels:
Human alphaherpesvirus 2 = test: Antiviral activity against Herpes simplex virus G infected in HEL cells assessed as inhibition of virus-induced cytopathicity; format: functional, organism-based, strain G
In short: (§1)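 Confluent HEL cell cultures were inoculated with 100 CCID50 of virus in the presence of varying compound concentrations. Cytopathicity or plaque formation was scored once untreated infected controls reached completion. EC50 is the concentration inhibiting virus-induced cytopathicity by 50%.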

Human alphaherpesvirus 1 [1] = test: Antiviral activity against Herpes simplex virus KOS infected in HEL cells assessed as inhibition of virus-induced cytopathicity; format: functional, organism-based; in short: as §1
[2] = Cytotoxicity against HEL cells assessed as change in cellular morphology by microscopic analysis; format: cell-based; conditions: human, read-out: MIC
In short: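 Uninfected HEL monolayers were exposed to compound. Minimal cytotoxic concentration is the concentration causing microscopically visible alteration of cell morphology.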

HeLa [3] = test: Cytostatic activity against human HeLa cells after 72 hrs by coulter counting analysis; format: functional, cell-based
In short: (§2)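 (5-7.5)×10^4 cells/well were incubated with compound at 37°C, for 48 h (L1210) or 72 h (CEM, HeLa), then counted by Coulter counter. IC50 is the concentration inhibiting proliferation by 50%.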

[4] = (§3) Cytotoxicity against human CEM cells; format: cell-based, CCRF-CEM; conditions: CEM (CCRF-CEM) cells
Vaccinia virus = test: Antiviral activity against Vaccinia virus Lederle infected in HEL cells assessed as inhibition of virus-induced cytopathicity; format: functional, organism-based; conditions: Orthopoxvirus vaccinia; in short: as §1
L1210 = test: Cytostatic activity against mouse L1210 cells after 48 hrs by coulter counting analysis; format: functional, cell-based; in short: as §2
CCRF-CEM [5] = test: Cytostatic activity against human CEM cells after 72 hrs by coulter counting analysis; format: functional, cell-based; in short: as §2
[6] = test system: Human immunodeficiency virus 2; test: Antiviral activity against Human immunodeficiency virus type 2 ROD infected in human CEM cells assessed as inhibition of virus-induced giant cell formation after 4 to 5 days by microscopic analysis; format: functional, organism-based, ISOLATE ROD, CCRF-CEM
In short: (§4)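 CEM cells (~3×10^5/mL) were infected with 100 CCID50/mL HIV-1 IIIB or HIV-2 ROD with compound dilutions. After 4–5 days at 37°C, syncytium formation was scored microscopically. EC50 is the concentration inhibiting giant cell formation by 50%.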

Human alphaherpesvirus 1 [7] = test: Antiviral activity against thymidine kinase-deficient acyclovir-resistant Herpes simplex virus KOS infected in HEL cells assessed as inhibition of virus-induced cytopathicity; format: functional, organism-based; conditions: Human alphaherpesvirus 1, KOS; in short: as §1
[8] = test system: Human immunodeficiency virus 1; test: Antiviral activity against Human immunodeficiency virus 1 3B infected in human CEM cells assessed as inhibition of virus-induced giant cell formation after 4 to 5 days by microscopic analysis; format: functional, organism-based, CCRF-CEM; in short: as §4
[9] = Antiproliferative activity against human epidermal keratinocytes after 96 hrs by trypan blue staining-based Neubauer haemocytometric analysis; format: cell-based; conditions: Keratinocyte
In short: (§5)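 SiHa and HPV16+ M08 vulval keratinocytes (VIN3 biopsy-derived) were seeded at 4×10^3 cells/well; human epidermal keratinocytes (EpiLife medium) at 3.5×10^4 cells/well. All adhered 24 h, then were exposed to 0.1 and 1 μM compound in replicate for 96 h at 37°C. Cells were trypsinised, resuspended in PBS and counted in 0.4% trypan blue on a haemocytometer.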

SiHa [10] = test: Antiproliferative activity against human SiHa cells infected with HPV-16 after 72 hrs by flow cytometric analysis; format: functional, cell-based
In short: (§6)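 SiHa (HPV16+), HeLa (HPV18+) and C33A (HPV-) cervical carcinoma lines grown in DMEM with 10% FBS at 37°C, 5% CO2. Seeded 4×10^3 cells/well and left to adhere 24 h. Treated in triplicate with 1, 10 and 100 μM of compound formulated in ~1% DMSO/PBS pH 7.4.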

HeLa [11] = test: Antiproliferative activity against human HeLa cells infected with HPV-18 after 72 hrs by flow cytometric analysis; format: functional, cell-based; in short: as §6
SiHa [12] = test: Antiproliferative activity against human SiHa cells infected with HPV-16 after 96 hrs by trypan blue staining-based Neubauer haemocytometric analysis; format: functional, cell-based; in short: as §5
[13] = Antiproliferative activity against human C33A cells after 72 hrs by flow cytometric analysis; format: cell-based, C-33-A; in short: as §6
[14] = Antiproliferative activity against human M08 cells infected with HPV-16 after 96 hrs by trypan blue staining-based Neubauer haemocytometric analysis; format: functional, cell-based; conditions: M08, 96 h; in short: as §5
[15] = Prodrug activation assessed as carboxypeptidase Y (unknown origin)-mediated aminoacyl phosphonamidate ester formation at 3 mg at 25 degC up to 12 hrs by [31P]-NMR analysis
In short: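 Compound (3.0 mg) in acetone-d6 plus Trizma buffer pH 7.6 was recorded by 31P NMR at 25°C as control. Carboxypeptidase Y (0.1 mg in Trizma) was then added, and spectra were taken every 7 min over 12 h at 25°C.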

[16] = Cytotoxicity against human MT2 cells
[17] = test system: Human immunodeficiency virus 1; test: microbe, parasite or virus in culture; conditions: Human immunodeficiency virus 1, 3B, MT2
CCRF-CEM [18] = test: as §3; format: cell-based; conditions: ccrf-cem
[19] = Human alphaherpesvirus 2, strain G, HEL
[20] = Human alphaherpesvirus 1, KOS, HEL
[21] = Human immunodeficiency virus 2, ISOLATE ROD, CCRF-CEM
[22] = Human immunodeficiency virus 1, 3B, CCRF-CEM

Compound | EC50 (Human alphaherpesvirus 2; [19]) | EC50 (Human alphaherpesvirus 1 [1]; [20]) | MCC [2] | IC50 (HeLa [3]; Homo sapiens, HeLa, 72 h) | CC50 [4] | EC50 (Vaccinia virus) | IC50 (L1210; Mus musculus, L1210, 48 h) | IC50 (CCRF-CEM [5]; Homo sapiens, CCRF-CEM, 72 h) | EC50 [6, 21] | EC50 (Human alphaherpesvirus 1 [7]) | EC50 [8, 22] | IC50 ([13]; Homo sapiens, C-33-A, 72 h) | also measured
C[C@H](Cn1cnc2c(N)ncnc21)OCP(=O)(N[C@@H](C)C(=O)OCc1ccccc1)N[C@@H](C)C(=O)OCc1ccccc1 | 3000 nM | 10000 nM | > 100 µM | > 500000 nM | 6900 nM | 20000 nM | 120000 nM | > 500000 nM | 14 nM | 7000 nM | 30 nM | – | –
C[C@H](NP(=O)(COCCn1cnc2c(N)ncnc21)Oc1cccc2ccccc12)C(=O)OCC(C)(C)C (stereo not given in full) | 100 nM | 250 nM | > 100 µM | 920 nM | 45 nM | 1600 nM | 68 nM | 45 nM | 19 nM | 200 nM | 32 nM | 540 nM | IC50 [9]: 76 nM; IC50 (SiHa [10]): 600 nM; IC50 (HeLa [11]; Homo sapiens, HeLa, 72 h): 500 nM; IC50 (SiHa [12]): 90 nM; IC50 [14]: 48 nM
C[C@H](NP(=O)(COCCn1cnc2c(N)ncnc21)N[C@@H](C)C(=O)OCC(C)(C)C)C(=O)OCC(C)(C)C | 200 nM | 300 nM | > 100 µM | 1600 nM | 200 nM | 2700 nM | 240 nM | 200 nM | 19 nM | 300 nM | 24 nM | 840 nM | IC50 [9]: 300 nM; IC50 (SiHa [10]): 660 nM; IC50 (HeLa [11]; Homo sapiens, HeLa, 72 h): 600 nM; IC50 (SiHa [12]): 830 nM; IC50 [14]: 820 nM
C[C@H](Cn1cnc2c(N)ncnc21)OCP(=O)(N[C@@H](C)C(=O)OCc1ccccc1)Oc1cccc2ccccc12 (stereo not given in full) | 700 nM | 1300 nM | > 100 µM | 11000 nM | 4400 nM | 5500 nM | 3700 nM | 4400 nM | 11 nM | 800 nM | 19 nM | – | –
C[C@H](NP(=O)(COCCn1cnc2c(N)ncnc21)Oc1cccc2c1CCCC2)C(=O)OCC(C)(C)C (stereo not given in full) | 50 nM | 130 nM | > 100 µM | 450 nM | 19 nM | 1300 nM | 26 nM | 19 nM | 7 nM | 120 nM | 17 nM | – | Drug metabolism [15]: metabolite_detected
C[C@H](NP(=O)(COCCn1cnc2c(N)ncnc21)Oc1cccc2ccccc12)C(=O)OCc1ccccc1 (stereo not given in full) | 8 nM | 20 nM | > 100 µM | 1600 nM | 120 nM | 9500 nM | 41 nM | 120 nM | 50 nM | 700 nM | 30 nM | – | –
C[C@H](Cn1cnc2c(N)ncnc21)OCP(=O)(N[C@@H](C)C(=O)OCC(C)(C)C)Oc1cccc2c1CCCC2 (stereo not given in full) | 1400 nM | 1400 nM | > 100 µM | 5300 nM | 2000 nM | 10500 nM | 1300 nM | 2000 nM | 9 nM | 5500 nM | 11 nM | – | –
C[C@H](NP(=O)(COCCn1cnc2c(N)ncnc21)Oc1ccccc1)C(=O)OCC(C)(C)C (stereo not given in full) | 150 nM | 600 nM | > 100 µM | 2200 nM | 400 nM | 3700 nM | 150 nM | 400 nM | 44 nM | 550 nM | 56 nM | – | –
CC(C)OC(=O)[C@H](C)N[P@](=O)(CO[C@H](C)Cn1cnc2c(N)ncnc21)Oc1ccccc1 [TENOFOVIR ALAFENAMIDE] | – | – | – | – | – | – | – | – | – | – | – | – | CC50 [16]: 40000 nM; EC50 [17]: 5 nM
C[C@H](Cn1cnc2c(N)ncnc21)OCP(=O)(O)O [TENOFOVIR ANHYDROUS] | 122000 nM | 105000 nM | > 100 µM | 17000 nM | > 500000 nM | > 100000 nM | 11000 nM | 6900 nM | 3700 nM | 151000 nM | 3900 nM | – | –
C[C@H](Cn1cnc2c(N)ncnc21)OCP(=O)(N[C@@H](C)C(=O)OCC(C)(C)C)N[C@@H](C)C(=O)OCC(C)(C)C | 700 nM | 1500 nM | > 100 µM | 4000 nM | 1200 nM | 6000 nM | 1500 nM | 1200 nM | 2 nM | 2000 nM | 4 nM | 700 nM | IC50 (SiHa [10]): 730 nM; IC50 (HeLa [11]; Homo sapiens, HeLa, 72 h): 540 nM
C[C@H](Cn1cnc2c(N)ncnc21)OCP(=O)(N[C@@H](C)C(=O)OCC(C)(C)C)Oc1cccc2ccccc12 (stereo in doubt; 15) | 700 nM | 1500 nM | > 100 µM | 17000 nM | 6900 nM | 4000 nM | – | 6900 nM | 7 nM | 2000 nM | – | 7600 nM | IC50 (L1210; l1210): 5600 nM; IC50 (HeLa [11]; hela): 530 nM; EC50 ([8]; ccrf-cem): 9 nM
C[C@H](Cn1cnc2c(N)ncnc21)OCP(=O)(N[C@@H](C)C(=O)OCC(C)(C)C)Oc1cccc2ccccc12 (mixture of isomers) | – | – | – | – | – | – | – | – | – | – | – | – | EC50 (Human alphaherpesvirus 2; hel): 800 nM; EC50 (Human alphaherpesvirus 1 [1]; hel): 2000 nM; IC50 (HeLa [3]; hela): 12000 nM; CC50 (CCRF-CEM [18]): 3900 nM; IC50 (L1210; l1210): 2200 nM; IC50 (CCRF-CEM [5]; ccrf-cem): 3900 nM; IC50 (SiHa [10]): 7800 nM; IC50 (HeLa [11]; hela): 6200 nM; EC50 ([6]; ccrf-cem): 4 nM; IC50 ([13]; c-33-a): 6000 nM; EC50 ([8]; ccrf-cem): 3 nM
C[C@H](NP(=O)(COCCn1cnc2c(N)ncnc21)N[C@@H](C)C(=O)OCc1ccccc1)C(=O)OCc1ccccc1 | 250 nM | 700 nM | > 100 µM | 670 nM | 140 nM | 5000 nM | 210 nM | 140 nM | 25 nM | 600 nM | 40 nM | – | –
C[C@H](Cn1cnc2c(N)ncnc21)OCP(=O)(N[C@@H](C)C(=O)OCC(C)(C)C)Oc1ccccc1 (stereo not given in full) | 700 nM | 1300 nM | > 100 µM | 8000 nM | 2300 nM | 8000 nM | 4000 nM | 2300 nM | 12 nM | 1000 nM | 18 nM | – | –
Nc1ncnc2c1ncn2CCOCP(=O)(O)O [ADEFOVIR] | 6300 nM | 4700 nM | > 100 µM | 181000 nM | ≥ 50000 nM | – | 3000 nM | 24000 nM | 8200 nM | 7000 nM | 8400 nM | 7800 nM | –
